Compounds with a hit are over-represented: about 1.9% of the library has one in this group of screens.
XiGFP reactiv – X-chromosome reactivation activator; XiGFP mouse fibroblasts, % GFP-positive cells imaging, 3 d; cells co-treated with 5-aza-dC sensitizer; scaled so ellipticine positive control = 100%; activation, % at 7.58 µM; 360,000 tested, 0.055% active;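 active = mean normalized replicate activation at least 10% and every replicate at or above 10%; inconclusive = only one of the two criteria met; inactive = mean below 10% and not all replicates reach 10%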;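 note: 0% = median of on-plate neutral control wells and 100% = ellipticine 6 µM median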
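Assay system: SV40-immortalized XiGFP fibroblast cells, line 68-5-11; buffer or medium: DMEM plus 5-aza-dC sensitizer; compound: one concentration, pinned; timing: compounds 3 days, fix/stain 15 min at room temperature; benchmarks: positive control ellipticine, 6 µM final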
PGC1a acetyl inh – lowers PGC1a acetylation signal in U2OS cells. AID 651687. 350,000 tested, 0.17% active. AlphaScreen anti-acetyl-lysine; with virally co-expressed GCN5 acetyltransferase. inhibition, % at 15.6 µM;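 active = every replicate shows inhibition of at least 40%; inconclusive = mean inhibition at least 40% but some replicate below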;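 note: 0% = neutral control wells and 100% = positive control wells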
DENV2 CPE – inhibitors of DENV2 cytopathic effect; DENV2-infected cells, cytopathic effect rescue, plate reader; CPE inhibition, % at 9.99 µM; 350,000 tested, 1.7% active; AID 651640; in the data active = CPE inhibition above about 20%, passing the limit was not always enough; inconclusive = no clear call, values can overlap the other calls; tested in BHK-21 cells;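 note: 0% = median of neutral control wells and 100% = median of positive control wells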
Cneo AK release – causes C. neoformans cell lysis | adenylate kinase release luminescence, 4 h; normalised: neutral wells 0, clomiphene wells 100 | lysis activity, % at 15 µM | 360,000 tested, 0.2% active | AID 651654;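 active = mean lysis activity across replicates of at least 80%, whatever share of replicates individually reach that level; inactive = mean lysis activity below 80%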
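Schedule: static 4 h at 37 °C with compound, 1 h detection; system: C. neoformans cells; benchmarks: Clomiphene as positive control; buffer or medium: fresh YPD medium; measure: luminescence rise reflecting yeast cell lysis; measured by: luminescent adenylate kinase detection reagent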
F508del corr – correctors of CFTR F508del function in bronchial epithelial cells; CFBE cells, YFP halide quenching; stimulated with forskolin plus potentiator P3; % fluorescence drop versus neutral controls; activity (quench increase), % at 7.58 µM; 350,000 tested, 0.36% active;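 active = mean added fluorescence quench of at least 8% versus neutral control, with both replicates also reaching 8%; inconclusive = only one of the mean or replicate conditions met; inactive = mean below 8% and not both replicates reaching 8%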;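 note: cells transiently co-express mutant CFTR-F508del with the halide-sensitive YFP; corrector assay measuring rescue of mutant channel to the surface after 24 h compound exposure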
FN deposit inh – fibronectin deposition inhibition. AH1F fibroblasts, Alexa488-fibronectin deposition fluorescence, overnight. inhibition, % at 12.6 µM. 350,000 tested, 0.086% active;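 active = mean inhibition across replicates of 30% or more, regardless of how many single replicates reach that level; inconclusive = mean under 30% yet at least half of replicates reach 30%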;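 note: positive control wells lacked labelled fibronectin entirely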
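test system = AH1F fibroblasts assembling fluorescent fibronectin matrix | quantity = 10000 AH1F cells per well | buffer or medium = DMEM plus 2% serum, read in PBS | doses = single dose, pinned | incubation = 1 h cell attachment, overnight exposure to compound and label | detection = fluorescence at 485 nm excitation, 525 nm emission | read-out basis = inhibition from reduced deposited-fibronectin fluorescence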
The depositor's hits bear a star.

CC1C=NC(S(=O)(=O)N2CC[C@@H]3[C@H](CO)N(C)c4ccc(C#Cc5ccccc5)cc4[C@@H]32)=N1 (some centres not stated) was read as XiGFP reactiv 0 and FN deposit inh -14.
CC(=O)N1[C@H](CO)[C@@H]2c3ccccc3N(S(=O)(=O)c3ccc(F)cc3)C[C@@H]21 was read as XiGFP reactiv 0, PGC1a acetyl inh -6, DENV2 CPE -8, Cneo AK release -2 and F508del corr -2.
For O=C(C1CCC1)N1CC2(C1)[C@@H](c1ccccc1)[C@@H](CO)N2C(=O)c1ccccn1 the results were XiGFP reactiv 0, PGC1a acetyl inh 1, DENV2 CPE -2 and F508del corr -1.
C[C@@H]1CN([C@H](C)CO)C(=O)c2cc(NC(=O)Nc3ccc(F)cc3)ccc2O[C@@H](C)CCCCO[C@H]1CN(C)Cc1ccc2c(c1)OCO2 was read as XiGFP reactiv -1, PGC1a acetyl inh 3, DENV2 CPE -10, Cneo AK release 19 and F508del corr -3.
For CC(=O)N1Cc2cc(C(=O)NCC(F)(F)F)nc(-c3cccc(-c4cncnc4)c3)c2[C@H]1CCO the results were XiGFP reactiv 0, PGC1a acetyl inh 4, DENV2 CPE 5, F508del corr 0 and FN deposit inh -5.
`N#C[C@@H]1[C@@H](c2ccccc2C2=CCCCC2)[C@@H](CO)N1S(=O)(=O)c1cccc(F)c1` gave XiGFP reactiv 0, PGC1a acetyl inh -21, DENV2 CPE -5, F508del corr 0 and FN deposit inh -10.
For O=C(C[C@H]1CC[C@@H]2[C@H](COC[C@H](O)CN2CC2CCOCC2)O1)NCc1ccc(Cl)cc1 the results were XiGFP reactiv 0, PGC1a acetyl inh -3, DENV2 CPE -2, Cneo AK release 86*, F508del corr -2 and FN deposit inh -13.
For O=C(CN(Cc1ccco1)Cc1ccco1)Nc1cc(S(=O)(=O)N2CCCCC2)ccc1Cl the results were XiGFP reactiv 0, PGC1a acetyl inh -7, DENV2 CPE -3, Cneo AK release 1, F508del corr 9.4* and FN deposit inh -1.
COc1ccc(NC(=O)Nc2ccc3c(c2)C(=O)N([C@H](C)CO)C[C@@H](C)[C@H](CN(C)Cc2ccc4c(c2)OCO4)OCCCC[C@@H](C)O3)cc1 was read as XiGFP reactiv 0, PGC1a acetyl inh -3, DENV2 CPE 24*, Cneo AK release 7 and F508del corr 3.
Screening N#Cc1ccc(-c2ccc([C@@H]3[C@@H]4CN(Cc5cocn5)C[C@H]3N4)cc2)cc1 returned XiGFP reactiv 0, PGC1a acetyl inh -8, DENV2 CPE 99*, F508del corr 6 and FN deposit inh -4.
COc1cccc(CN2[C@@H]3CN(C(=O)c4ccncc4)c4ccccc4[C@@H]3[C@@H]2CO)c1 was read as XiGFP reactiv 0, PGC1a acetyl inh 4, DENV2 CPE 21*, Cneo AK release 2 and F508del corr -2.
For CN(C)CCCNC(=O)CC1C[C@H](C(=O)N2CCCCC2)[C@@]2(CCc3ccccc3)c3[nH]c4ccccc4c3CCN2C1=O (some centres not stated) the results were XiGFP reactiv 0, PGC1a acetyl inh -99, DENV2 CPE -3, Cneo AK release 2, F508del corr 2 and FN deposit inh 6.
Screening CN1C(=CC=C2C=C(I)C(=O)C(I)=C2)C(C)(C)c2ccccc21 returned XiGFP reactiv 0, PGC1a acetyl inh 3, DENV2 CPE -5, Cneo AK release 3, F508del corr 9.6* and FN deposit inh 3.
CC1(C)CC(=O)C=C(c2cccc(OC(=O)c3ccc(Br)cc3)c2)C1=O was read as XiGFP reactiv 1, PGC1a acetyl inh 2, DENV2 CPE -2, Cneo AK release 8 and F508del corr -1.
CCOC(=O)CCCCCC(=O)Nc1ccc2c(c1)CC(=O)N([C@@H](C)CO)C[C@H](C)[C@@H](CN(C)C(=O)Nc1ccc3c(c1)OCO3)O2 was read as XiGFP reactiv 0, PGC1a acetyl inh -9, DENV2 CPE 46*, Cneo AK release -2, F508del corr 2 and FN deposit inh -1.
`C[C@@H]1CN([C@H](C)CO)S(=O)(=O)c2ccc(C#Cc3ccccc3)cc2O[C@@H]1CN(C)C(=O)c1ccccn1` gave XiGFP reactiv -1, PGC1a acetyl inh -12, DENV2 CPE 42*, Cneo AK release 2, F508del corr -5 and FN deposit inh 12.
Cc1cccc(C)c1NC(=O)C1(C)CSCC(=O)N1Cc1cccc(C(F)(F)F)c1 (configuration not stated) was read as XiGFP reactiv 0, DENV2 CPE 34*, F508del corr 0 and FN deposit inh 10.
`C[C@@H]1CN([C@@H](C)CO)C(=O)c2cc(N(C)C)ccc2O[C@H]1CN(C)S(=O)(=O)c1ccccc1` gave XiGFP reactiv -1, PGC1a acetyl inh 31, DENV2 CPE 79*, Cneo AK release 48 and F508del corr -3.
`Cc1cccc(-c2ccc([C@H]3[C@H](CO)N4CCCCN(C(=O)c5ccc6c(c5)OCO6)C[C@@H]34)cc2)c1` gave XiGFP reactiv 0, PGC1a acetyl inh 2, DENV2 CPE -34, Cneo AK release 91* and F508del corr -6.
For CC(C)(C)C(=O)/C(=C/c1cccc([N+](=O)[O-])c1)n1cncn1 the results were XiGFP reactiv 1 and FN deposit inh 24.
For Cc1ccc(S(=O)(=O)N(C)C[C@@H]2Oc3c(NC(=O)Nc4ccc5c(c4)OCO5)cccc3C(=O)N([C@@H](C)CO)C[C@H]2C)cc1 the results were XiGFP reactiv 0, PGC1a acetyl inh 6, DENV2 CPE inconclusive, Cneo AK release 0 and F508del corr 1.
For Cn1c(SCC(=O)Nc2ccccc2F)nnc1-c1cccnc1 the results were XiGFP reactiv 0, PGC1a acetyl inh 0, DENV2 CPE -3, Cneo AK release -3, F508del corr -2 and FN deposit inh 19.
For C[C@@H](NC(=O)C[C@@H]1CC[C@H]2[C@@H](COC[C@@H](O)CN2Cc2cc(F)ccc2F)O1)c1ccccc1 the results were XiGFP reactiv 0, PGC1a acetyl inh -3, Cneo AK release 101*, F508del corr 3 and FN deposit inh 1.
Screening Cc1cc(C(=O)Nc2cccc3c2O[C@H](CN(C)C)[C@H](C)CN([C@@H](C)CO)C3=O)n(C)n1 returned XiGFP reactiv 0, PGC1a acetyl inh 5, DENV2 CPE 28*, Cneo AK release 58, F508del corr 2 and FN deposit inh -11.
CCS(=O)(=O)NCC[C@H]1CC[C@H](NS(=O)(=O)c2cccc(Cl)c2)[C@@H](CO)O1 was read as XiGFP reactiv 0, PGC1a acetyl inh 4, DENV2 CPE -5, Cneo AK release 21 and F508del corr -4.
For COC(=O)c1ccc(COc2ccc(/C=N/N3CCN(C)CC3)cc2)cc1 the results were XiGFP reactiv 0, PGC1a acetyl inh 1, DENV2 CPE -2, F508del corr 0 and FN deposit inh 12.

Compound activity from PubChem BioAssay.
